# Laboratory results published in ChEMBL document CHEMBL4041527, “Disulfide Bond-Containing Ajoene Analogues As Novel Quorum Sensing Inhibitors of Pseudomonas aeruginosa” (J Med Chem, 2017).
# Activity calls are given as the source filed them. The calls are words filed in the database; no cut-off is given here.
# Assays:
# [1] = tested on: Pseudomonas aeruginosa PAO1; assay: (§1) Inhibition of quorum sensing LasI synthase in Pseudomonas aeruginosa PAO1 harboring reporter plasmid lasB-gfp assessed as reduction in lasB expression measured every 15 mins for 12 hrs by GFP-fluorescence assay
# Pseudomonas aeruginosa [2] = assay: Growth inhibition of Pseudomonas aeruginosa PAO1 harboring reporter plasmid lasB-gfp
# [3] = as §1
# [4] = tested on: Pseudomonas aeruginosa PAO1; assay: Inhibition of quorum sensing LasI synthase in Pseudomonas aeruginosa PAO1 harboring reporter plasmid lasB-gfp assessed as reduction in lasB expression at 10 uM measured every 15 mins for 12 hrs by GFP-fluorescence assay
# Pseudomonas aeruginosa [5] = assay: Antibacterial activity against Pseudomonas aeruginosa in bacterial coated silicone implanted BALB/c mouse assessed as reduction in biofilm formation at 10 uM measured at 24 hrs post infection; format: functional
# How it was run: (§2)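 Female BALB/c mice, 8 weeks old. A 4 mm silicone tube was incubated 18 h at 37 °C in 0.9% NaCl with P. aeruginosa (OD600 0.1), then inserted into the peritoneal cavity under ketamine/xylazine. At 2 h post-infection, 200 µL of 10 µM compound (EtOH stock diluted in 20% hydroxypropyl-β-cyclodextrin/saline) was injected at the implant site; vehicle for controls. At 24 h, CFU/mL counted from sonicated implants and homogenized spleens on LB; Mann-Whitney U test.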
# [6] = Inhibition of quorum sensing regulator protein pqsR in Pseudomonas aeruginosa PAO1 harboring reporter plasmid pqsA-gfp assessed as reduction in pqsA expression measured every 15 mins for 12 hrs by GFP-fluorescence assay
# [7] = target: T1, HTH-type quorum-sensing regulator RhlR (Pseudomonas aeruginosa (strain ATCC 15692 / PAO1 / 1C / PRS 101 / LMG12228)) (UniProt P54292); assay: Inhibition of quorum sensing regulator protein RhlR in wild-type Pseudomonas aeruginosa PAO1 assessed as reduction in rhamnolipid level at 10 uM after 24 hrs relative to control
# T1 sequence (whole entry): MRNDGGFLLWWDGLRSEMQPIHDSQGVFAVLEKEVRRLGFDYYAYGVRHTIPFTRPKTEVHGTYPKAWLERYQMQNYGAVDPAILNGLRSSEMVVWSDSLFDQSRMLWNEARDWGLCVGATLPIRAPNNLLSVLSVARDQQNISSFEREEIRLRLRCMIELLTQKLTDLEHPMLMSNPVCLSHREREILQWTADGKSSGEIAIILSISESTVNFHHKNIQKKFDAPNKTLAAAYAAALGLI
# How it was run: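 PAO1 subculture diluted 100-fold into ABTGC (OD600 0.1) with 10 µM compound, ∆lasI∆rhlI as negative control. Grown 24 h at 37 °C, 200 rpm; final OD600 read. Supernatant extracted twice with diethyl ether and rhamnolipid quantified by a modified orcinol method. Student's t test, mean ± SD.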
# [8] = tested on: Pseudomonas aeruginosa PAO1; assay: Inhibition of quorum sensing LasI synthase in Pseudomonas aeruginosa PAO1 harboring reporter plasmid lasB-gfp at 10 uM in presence of bovine serum albumin measured after 18 hrs by GFP-fluorescence assay
# How it was run: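 BSA dissolved in ABTGC at 100 mg/mL, then 2-fold serially diluted across rows; compound final 10 µM. PAO1-lasB-gfp, grown overnight in LB, added at OD600 0.02 in ABTGC. GFP/OD read after 18 h at 37 °C.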
# [9] = target: T1, HTH-type quorum-sensing regulator RhlR (Pseudomonas aeruginosa (strain ATCC 15692 / PAO1 / 1C / PRS 101 / LMG12228)); assay: Inhibition of quorum sensing regulator protein RhlR in wild-type Pseudomonas aeruginosa PAO1 assessed as reduction in pyocyanin level at 10 uM after 48 hrs
# How it was run: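 PAO1 wild type, with ∆lasI∆rhlI as negative control, standardized to OD600 0.1 and diluted 100-fold into 25 mL King's medium with 10 µM compound. Grown 48 h at 37 °C, 200 rpm; final OD600 read. Pyocyanin extracted from supernatant with chloroform then 0.2 M HCl; absorbance read on the aqueous layer. Student's t test.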
# [10] = tested on: Pseudomonas aeruginosa PAO1; assay: Inhibition of quorum sensing LasI synthase in wild-type Pseudomonas aeruginosa PAO1 assessed as reduction in elastase production at 10 uM incubated for 24 hrs measured every 10 mins for 3 hrs by BODIPY fluorophore-labelled DQ elastin conjugate based fluorescence assay
# How it was run: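 PAO1 wild type, with ∆lasI∆rhlI as negative control, diluted to OD600 0.01 in 5 mL ABTGC with 10 µM compound. Grown 24 h at 37 °C, 200 rpm. Cleared supernatant assayed with BODIPY FL-labelled DQ elastin; fluorescence (ex 490/em 520 nm) read every 10 min for 3 h. Student's t test, mean ± SD.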
# Pseudomonas aeruginosa [11] = assay: Effect on GFP fluorescence output signal in Pseudomonas aeruginosa PAO1 at 10 uM measured every 15 mins for 12 hrs; format: ADME
# How it was run: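 PAO1-gfp control strain, handled as the lasB-gfp reporter assay. Overnight LB culture diluted in ABTGC to OD600 0.02 and mixed with compound, final 10 µM, DMSO 0.1% final. Incubated at 37 °C; OD600 and GFP fluorescence (ex 485/em 535 nm) read every 15 min for at least 12 h, in triplicate.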
# RAW264.7 [12] = assay: Cytotoxicity against mouse RAW264.7 cells at 0.01 to 10 uM measured after 16 hrs by Alamar blue assay; format: cell-based; settings: raw264.7, 16 h
# How it was run: (§3)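 RAW264.7 macrophages in DMEM with 10% FBS, 1 × 10^5 per well, grown 16 h. Cells were washed with PBS and exposed to compound at 0, 0.01, 0.1, 1, 10 or 100 µM for 16 h at 37 °C, 5% CO2. Alamar Blue added, 3 h incubation, OD595 read. Triplicates, mean±s.d., compared with DMSO.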
# [13] = target: T2, HTH-type quorum-sensing regulator RhlR (Pseudomonas aeruginosa (strain ATCC 15692 / PAO1 / 1C / PRS 101 / LMG12228), UniProt P54292); assay: Inhibition of quorum sensing regulator protein RhlR in Pseudomonas aeruginosa PAO1 harboring reporter plasmid rhlA-gfp assessed as reduction in rhlA expression measured every 15 mins for 12 hrs by GFP-fluorescence assay
# T2 sequence (P54292 whole entry): T1 sequence (whole entry)
# Pseudomonas aeruginosa [14] = assay: Antibacterial activity against Pseudomonas aeruginosa infected in BALB/c mouse assessed as reduction in bacterial dissemination in spleen at 10 uM measured at 24 hrs post infection; format: functional; how it was run: as §2
# RAW264.7 [15] = assay: Cytotoxicity against mouse RAW264.7 cells at 100 uM measured after 16 hrs by Alamar blue assay; format: cell-based; settings: raw264.7, 16 h; how it was run: as §3
SMILES,growth inhibition (GI) (Pseudomonas aeruginosa [2]),IC50 [3],other results
C=CCSc1nc2ccccc2s1,Non-Toxic,,inhibition [1]: inactive
Cc1ccc2nc(SSc3nc4ccc(C)cc4s3)sc2c1,Non-Toxic,16.9 µM,
CCOc1ccc2nc(SSc3nc4ccc(OCC)cc4s3)sc2c1,Non-Toxic,45.4 µM,
FC(F)(F)c1ccc2nc(SSc3ccc(Cl)cc3)sc2c1,Non-Toxic,0.58 µM,
C=CCSSc1nnnn1-c1ccccc1,Non-Toxic,,inhibition [4]: inactive
C=CCSSCc1ccccc1,Non-Toxic,20.9 µM,
C=CCSSc1ccccc1C(=O)OC,Non-Toxic,,inhibition [4]: inactive
C=CCCSc1nc2ccccc2s1,Non-Toxic,,inhibition [1]: inactive
Clc1ccc(SSc2nc3ccc(Cl)cc3s2)cc1,Non-Toxic,3.25 µM,
CCOC(=S)SCC#N,,2.14 µM,inhibition [1]: Dose-dependent effect
C=CCSSc1nc2cc(OC)ccc2o1,Non-Toxic,3.45 µM,
C=CCSSc1nc2ccccc2s1,Non-Toxic,0.98 µM,Activity (Pseudomonas aeruginosa [5]): Active; IC50 [6]: 0.33 µM; inhibition [7]: 50%; inhibition [8]: Active; inhibition [9]: Active; inhibition [10]: Active; Activity (Pseudomonas aeruginosa [11]): Non-Toxic; Activity (RAW264.7 [12]): Non-Toxic; inhibition [1]: Dose-dependent effect; IC50 [13]: 2.03 µM; Activity (Pseudomonas aeruginosa [14]): Active; Activity (RAW264.7 [15]): Toxic
O=C(NS(=O)(=O)c1ccccc1)c1ccccc1,,36.2 µM,inhibition [1]: Dose-dependent effect
C=CCSSc1nc2ccc(C(F)(F)F)cc2s1,Non-Toxic,1.35 µM,
COc1ccc(SSc2nc3ccccc3s2)cc1,Non-Toxic,1.66 µM,
CCCSc1nc2ccccc2s1,Non-Toxic,,inhibition [1]: inactive

SMILES,growth inhibition (GI) (Pseudomonas aeruginosa [2]),IC50 [3],other results
C[S+]([O-])CCCN=C=S (configuration not stated),Non-Toxic,31 µM,
C=CCSSc1nc2ccc(OCC)cc2s1,Non-Toxic,3.58 µM,
C=CCSS/C=C/C[S+]([O-])CC=C (configuration not stated) [AJOENE],Non-Toxic,15 µM,IC50 [13]: 50 µM
C=CCSSc1nc2ccc(C)cc2s1,Non-Toxic,1.12 µM,
CCCSSc1nc2ccccc2s1,Non-Toxic,2.2 µM,
FC(F)(F)c1ccc2nc(SSc3nc4ccc(C(F)(F)F)cc4s3)sc2c1,Non-Toxic,12.1 µM,
Clc1ccc(Sc2nc3ccccc3s2)cc1,Non-Toxic,,inhibition [1]: inactive
C=CCSSc1nc2ccc(Cl)cc2o1,Non-Toxic,4.08 µM,
c1ccc2sc(SSC3CCCCC3)nc2c1,Non-Toxic,6 µM,
c1ccc(SSc2nc3ccccc3s2)cc1,Non-Toxic,1.34 µM,
Cc1ccc2nc(SSc3ccc(Cl)cc3)sc2c1,Non-Toxic,0.68 µM,
C=CCSSc1nnc(N)s1,Non-Toxic,2.28 µM,inhibition [1]: Dose-dependent effect
CCOc1ccc2nc(SSc3ccc(Cl)cc3)sc2c1,Non-Toxic,0.72 µM,
c1ccc2sc(SSc3nc4ccccc4s3)nc2c1 [BENZOTHIAZYL DISULFIDE],Non-Toxic,14.5 µM,
Clc1ccc(SSc2nc3ccccc3s2)cc1,Non-Toxic,0.56 µM,Activity (Pseudomonas aeruginosa [5]): Active; inhibition [7]: 50%; inhibition [8]: Active; inhibition [9]: Active; inhibition [10]: Active; Activity (Pseudomonas aeruginosa [11]): Non-Toxic; Activity (RAW264.7 [12]): Non-Toxic; Activity (Pseudomonas aeruginosa [14]): Active; Activity (RAW264.7 [15]): Toxic
C=CCSSc1nc2ccc(Cl)cc2s1,Non-Toxic,0.78 µM,
